Assay outcomes deposited in PubChem by The Scripps Research Institute Molecular Screening Center.
A selection: hits, their analogues and other compounds. The true share with any hit is near 2.4%.
MC4R antag cAMP = MC4R antagonists of cAMP signaling, primary screen, cell-based, TR-FRET, antagonist arm of biased-ligand search; inhibition, % at 6.5 µM; actives 0.48% (n = 360,000); Melanocortin receptor 4 (Homo sapiens), P32245; MC4R-expressing cells, MTII-stimulated cAMP, LANCE TR-FRET;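 active = inhibition above its plate's cutoff, the mean of tested wells on that plate plus 3 SD, cut at about 29% in these data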
Target sequence (P32245 whole entry, looked up): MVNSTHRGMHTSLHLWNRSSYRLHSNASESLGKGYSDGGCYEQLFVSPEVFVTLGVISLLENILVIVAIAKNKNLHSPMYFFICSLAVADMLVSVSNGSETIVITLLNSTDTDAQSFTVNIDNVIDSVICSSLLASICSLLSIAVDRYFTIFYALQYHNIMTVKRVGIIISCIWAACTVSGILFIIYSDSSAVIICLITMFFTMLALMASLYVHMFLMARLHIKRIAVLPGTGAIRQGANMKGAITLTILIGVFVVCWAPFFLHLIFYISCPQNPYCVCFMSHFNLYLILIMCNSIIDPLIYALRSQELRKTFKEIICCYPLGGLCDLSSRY
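System – human MC4R-expressing U2OS cells · Also added – Melanotan II · Dosing – one concentration, 6.5 µM nominal · Timing – 30-min compound, 1-h challenge, 1-h detection, room temperature · Measured by – Eu-cAMP/anti-cAMP TR-FRET, emission 671 nm · Replicates – singlicate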
HTR5A ag ctr = HTR5A agonists in luminescence cell assay, primary screen, counter-screen for OPRM1-OPRD1 heterodimer agonist project, full-deck HTS. AID 504692, 2011. 5-hydroxytryptamine receptor 5A (Homo sapiens), P47898. cell-based. activation, % at 9.3 µM. actives 0.61% (n = 340,000); in the data active = activation mostly above about 9.5%, no sharp cut-off; inactive = mostly below about 7.6%
MOR-DOR ag = agonists of OPRM1-OPRD1 heterodimerization, primary screen, cell-based, luminescence; Mu-type opioid receptor (Homo sapiens) + Delta-type opioid receptor (Homo sapiens), …; cells; activation, % at 9.3 µM; actives 0.3% (n = 340,000); in the data active = activation above about 18%
HTR5A inv ctr = HTR5A inverse agonists in luminescence cell assay, primary screen, counter-screen for OPRM1-OPRD1 heterodimer inverse agonist project, full-deck HTS; 5-hydroxytryptamine receptor 5A (Homo sapiens), P47898; HTR5A cell line, inverse agonism; inhibition, % at 9.3 µM; actives 0.083% (n = 340,000); in the data active = inhibition mostly above about 23%, no sharp cut-off; inactive = mostly below about 18%
MC4R barr agon = MC4R agonists recruiting beta-arrestin, primary screen, cell-based, luminescence, agonist arm of biased-ligand search; activation, % at 8.9 µM; Melanocortin receptor 4 (Homo sapiens), P32245; actives 0.98% (n = 360,000); U2OS MC4R beta-arrestin complementation; percent of melanotan II response, DMSO zero;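 active = activation above a per-plate cutoff, the mean activation of sample wells on that plate plus 3 SD, cut at about 8% in these data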
MOR-DOR inv ag = inverse agonists of MOR-DOR heterodimerization, primary screen, cell-based, luminescence; Mu-type opioid receptor (Homo sapiens) + Delta-type opioid receptor (Homo sapiens), …; cell-based MOR-DOR heterodimer luminescence, inverse agonism; inhibition, % at 9.3 µM; actives 0.21% (n = 340,000); in the data active = inhibition above about 22%, passing the limit was not always enough
MC4R barr conf = MC4R beta-arrestin agonists, retest, confirmation, cell-based, luminescence, U2OS | shares compounds with MC4R barr agon | U2OS MC4R beta-arrestin recruitment; scaled DMSO 0%, Melanotan II 100% | activation, % at 8.9 µM | actives 31% (n = 2,400) | AID 602192, 2012;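 active = mean activation across replicates above the hit cutoff set in the earlier primary screen, cut at about 8% in these data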
MOR-DOR barr ag = agonists of MOR-DOR heterodimerization, counter-screen for MC4R biased agonist project, cell-based, luminescence; U2OS PathHunter beta-arrestin, beta-gal luminescence; percent of deltorphin B response, DMSO zero; actives 5.8% (n = 2,400); shares compounds with MC4R barr agon; activation, % at 9.2 µM;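 active = mean activation across replicates exceeds the hit threshold derived in the earlier primary screen, cut at about 18% in these data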
Of the large screens only hits and unclear results are named; the others gave an inactive call (follow-up assays come after a bar, where shown).

C#CCn1c2ccccc2c2nc3ccccc3nc21	MC4R barr agon 11 | MC4R barr conf inactive | MOR-DOR barr ag inactive
O=c1c2ccccc2nnn1CSc1nnc(Nc2ccccc2)s1	MC4R barr agon 10 | MC4R barr conf inactive | MOR-DOR barr ag inactive
CN(C(=O)CSc1nnc(-c2ccncc2)n1Cc1ccccc1)C1CCS(=O)(=O)C1 (stereo unspecified)	none
O=C(Nc1ccc(-c2ccc(N3CCCCC3)nn2)cc1)c1ccco1	none
Cc1ccc(C(=O)N/C(=C\c2ccc(-c3ccc(Br)cc3)o2)C(=O)NCCCN(C)C)cc1	MC4R barr agon 11.3 | MC4R barr conf 9.1 | MOR-DOR barr ag inactive
COCCn1nnnc1CN1CCC(Cc2ccccc2)CC1	none
Cc1ccc(S(=O)(=O)Nc2ccc(Cl)cc2C(=O)c2ccc(F)cc2)cc1	none
O=C(COC(=O)c1cccc(S(=O)(=O)N2CCCCCC2)c1)NCc1ccc(Cl)cc1	MC4R barr agon 9.8 | MC4R barr conf inactive | MOR-DOR barr ag inactive
Oc1ccccc1/C=N/NC(=S)NC1CC2CCC1C2 (stereo unspecified)	MC4R barr agon 12 | MC4R barr conf inactive | MOR-DOR barr ag inactive
O=C(Nc1ccccc1)Nc1nnc(CSCc2ccccc2Cl)s1	MC4R barr agon 11 | MC4R barr conf inactive | MOR-DOR barr ag inactive
CCN(CC)CCCN(Cc1cc2cc3c(cc2[nH]c1=O)OCO3)C(=S)NCCCN(C)C	none
CCCCOc1ccc(C(=O)N/C(=C\c2cccc([N+](=O)[O-])c2)C(=O)OCc2ccco2)cc1	MC4R barr agon 20 | MC4R barr conf inactive | MOR-DOR barr ag inactive
COC(=O)c1oc2ccc(Br)cc2c1NC(=O)c1ccccc1	MC4R barr agon 29.7 | MC4R barr conf 16.3 | MOR-DOR barr ag inactive
CCCc1cc(=O)oc2cc3oc(C)c(C)c3cc12	MC4R barr agon 13 | MC4R barr conf inactive | MOR-DOR barr ag inactive
COc1cc(C(=S)N2CCCCC2)ccc1OCC(=O)Nc1ccccc1Cl	none
CSc1ccccc1C(=O)NCc1ccccc1C	none
C=CCSc1nc2sc(-c3ccccc3)cc2c(=O)n1N	MC4R barr agon 19 | MC4R barr conf 21 | MOR-DOR barr ag 21
CCCC(=O)C1=C(O)C(C(=O)OC)C(C)(C)CC1=Nc1ccccc1 (stereo unspecified)	none
CCOc1cc(N)c(Cl)cc1C(=O)NCC1CN(Cc2ccc(F)cc2)CCO1 (stereo unspecified)	none
O=C(Nc1ccc(Cl)c(Cl)c1)c1csc(-c2ccccc2)n1	MC4R barr agon 19.8 | MC4R barr conf inactive | MOR-DOR barr ag inactive
CCOC(=O)c1cccc(NC(=O)CSc2nnc(COc3ccccc3C)o2)c1	MC4R barr agon 11 | MC4R barr conf inactive | MOR-DOR barr ag inactive
COCC(=O)N1CCC(n2nccc2NC(=O)c2ccccc2OC)CC1	none
Cn1c(=O)n(C)c2cc(S(=O)(=O)NCc3ccccc3)ccc21	none
Cc1cc(C)nc(SCC(=O)N/N=C/c2cc(C)n(-c3ccccc3C)c2C)n1	none
O=C(Cc1ccccc1)NCCc1c[nH]c2ccccc12	none
